Source: PubChem
Rows were chosen to be rich in hits. Some 4.9% of all compounds tested hit in one or more screens of this group.
STAT1 blocker: STAT1 signaling inhibitors, primary screen, cell-based, HTS, luciferase reporter; 200,000 compounds, 0.35% hits; inhibition, % at 5.5 µM; NIH 3T3 STAT1-luciferase reporter, IFN-gamma, luminescence;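 active means inhibition above a set limit, the mean inhibition across all tested compounds plus 3 SD, cut at about 34% in these data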
APP 5'UTR act: activators of APP 5'UTR luciferase reporter, primary screen, SH-SY5Y cells; SH-SY5Y APP 5'UTR luciferase reporter, luminescence; zero percent = DMSO vehicle wells; activation, % at 2 µM; 190,000 compounds, 1% hits;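 active means activation above a set limit, based on mean plus 3 SD of controls, cut at about 140% in these data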
STAT3 act: IL-6 driven STAT3 reporter potentiators, primary screen, U3A cells, luciferase, luminescence, MLSCN library | IL-6 STAT3-luciferase reporter; 100% = signal with IL-6 EC80 alone | activation (% of control), % at 5.6 µM | 190,000 compounds, 0.91% hits | AID 871, 2007;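 active means activation above the screen-wide mean of compound activation plus 3 SD, cut at about 130% in these data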
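Material: STAT3-luciferase reporter U3A cells; Probe or stimulus: IL-6 (33 ng/mL); Incubation: compound pre-incubation 1 h before IL-6, then 6 h stimulation at 37 °C; Technique: luminescence from STAT3-driven luciferase reporter; Evaluation: % activation versus median of IL-6-stimulated wells; Controls: IL-6-only high control.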
STAT1 act: STAT1 signaling activators, primary screen, cell-based, HTS, luciferase reporter | NIH 3T3 STAT1-luciferase reporter, IFN-gamma, luminescence; 100% = IFN-gamma alone, no compound | activation (% of control), % at 5.5 µM | 200,000 compounds, 2.6% hits | AID 932, 2007;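 active means activation above the screen-wide mean activation plus 3 SD, cut at about 130% in these data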
NF-kB expr up: activators of NF-kB expression in neurons, primary screen, cell-based, HTS; AID 1239, 2008; human neuronal cells, NF-kB reporter expression; active compounds read high; 190,000 compounds, 1.6% hits; fold change at 12.5 µM; in the data active means fold change above about 3.3
STAT3 blocker: IL-6 driven STAT3 reporter inhibitors, primary screen, U3A cells, luciferase, luminescence, MLSCN library; IL-6 STAT3-luciferase reporter; host cell line lacks STAT1; 190,000 compounds, 0.89% hits; inhibition, % at 5.5 µM;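 active means inhibition above the mean inhibition across all screened compounds plus 3 SD, cut at about 44% in these data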
A number is an active result; n = inactive; x = no result given.

SMILES | STAT1 blocker | APP 5'UTR act | STAT3 act | STAT1 act | NF-kB expr up | STAT3 blocker
O=c1[nH]c(C2C3CC4CC(C3)CC2C4)nc2ccccc12 (centres undefined) | n | n | n | n | n | n
Cc1nc2cc(F)ccc2n1C1CCN(S(=O)(=O)c2ccccc2)CC1 | n | n | n | n | n | n
CNC(=S)N/N=C/c1cccc(OCc2ccccc2F)c1 | n | n | n | 132 | n | n
CCn1c([N+](=O)[O-])nc2c1c(=O)[nH]c(=O)n2C | n | n | n | n | 4.81 | n
CCCCCCN1C=CC(=C2C(=O)c3ccccc3C2=O)C=C1 | 81 | n | n | n | n | 100
O=C1CN(C(=O)COc2ccc(F)cc2Br)c2ccccc2N1 | n | n | n | n | n | n
CN(C)/C=N/c1nc2ccc3c(c2s1)CCCC3 | n | n | n | 139.4 | x | n
O=C(Nc1ccc2c(c1)OCO2)c1ccc(Cl)s1 | n | 184 | n | 130 | 9.8 | n
CCC(=O)N1CCN(c2ccccc2NC(=O)c2ccc(-c3cccc([N+](=O)[O-])c3)o2)CC1 | n | n | n | n | n | n
Cc1cc(N2CCCCC2)n2nc(C)c(-c3ccccc3)c2n1 | n | n | n | n | n | n
COc1cccc(/C=C/C(=O)c2ccc[nH]2)c1 | n | 200.6 | n | n | 6.64 | n
COc1ccc2c(c1)CCc1c(C(=O)N(C)c3ccccc3)noc1-2 | n | n | n | 129 | n | n
COc1ccc(-c2cn[nH]c2N)cc1 | n | n | n | n | n | n
COc1ccc2c(c1)CCC/C2=N/OC(=O)c1ccccc1OC | n | n | n | n | n | n
CSc1ccccc1-c1nnc(-c2ccc(C)cc2)o1 | n | n | n | 145.7 | 5.02 | n
Cc1ccc(N2CS(=O)(=O)/C(=C/N(C)C)C2=O)cc1 | n | n | n | 150 | n | n
CC(C)CC(=O)Nc1ccc(N2CCOCC2)cc1 | n | x | n | n | n | n
Cn1ccnc1SCC(=O)Nc1cccc(S(=O)(=O)N2CCCCC2)c1 | n | n | n | n | n | n
COc1ccc(OC)c(NC(=O)c2ccc(-c3cccs3)cc2)c1 | n | n | n | n | n | n
O=C(CCNc1ccc(Cl)cc1)c1cccs1 | n | n | n | 130 | n | n
COCC(C)NC(=O)c1noc2c1CCc1cc(OC)ccc1-2 (centres undefined) | n | n | n | n | n | n
O=C(N/N=C1\CCc2ccccc21)c1ccc(O)cc1 | n | 138.1 | n | 141.5 | n | n
O=C(/C=C/c1ccccc1Cl)Nc1ccc2c(c1)C(=O)NC2=O | n | n | n | n | n | n
CC(=O)Nc1ccc(SCC(=O)c2cc(C)n(Cc3cccs3)c2C)cc1 | 48 | n | n | n | n | 95
Cc1ccc(C(=O)OCC(=O)N(C)C2CCS(=O)(=O)C2)cc1[N+](=O)[O-] (centres undefined) | n | n | n | n | n | n
SMILES | STAT1 blocker | APP 5'UTR act | STAT3 act | STAT1 act | NF-kB expr up | STAT3 blocker
O=C(Nc1nc2c(s1)CCCC2)Oc1ccccc1 | n | n | n | n | n | n
CCCCCn1cnc2sc(-c3ccccc3)cc2c1=O | n | n | n | 149 | 4.8 | n
COc1ccc(/C(N)=N/OC(=O)Cc2cccs2)cc1 | n | n | n | 139 | n | n
O=c1c(-c2nc3ccccc3s2)cccn1Cc1ccc(Cl)c(Cl)c1 | n | n | n | n | 3.5 | n
O=C(c1ccco1)[C@@H]1[C@@H]2C(=O)N(c3ccc(F)cc3)C(=O)[C@@H]2C2c3ccccc3C=CN21 (some centres undefined) | n | n | 134.3 | n | n | n
Cc1nc2nc(-c3ccccc3)cn2nc1C | n | n | n | n | 4.74 | n
